Results as given in ChEMBL document CHEMBL1148638, “Aminopyridine-based c-Jun N-terminal kinase inhibitors with cellular activity and minimal cross-kinase activity” (J Med Chem, 2006).

Legend:
[1] = Volume of distribution at steady state in iv dosed Sprague-Dawley rat; format: ADME, organism-based; settings: in vivo, read-out: Vss
[2] = AUC in po dosed Sprague-Dawley rat; format: ADME, organism-based; settings: plasma
In short: (§1)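 Sprague-Dawley rats were dosed orally. Oral half-life is reported in hours and Cmax as the maximum plasma concentration in µM. AUC is total oral exposure from t = 0 to t = ∞, in µg·h/mL.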

[3] = Tmax in po dosed Sprague-Dawley rat; format: ADME, organism-based; settings: in vivo
[4] = Volume of distribution in iv dosed Sprague-Dawley rat; format: ADME, organism-based; settings: in vivo, read-out: Vdss
[5] = Plasma clearance in iv dosed Sprague-Dawley rat; format: ADME, organism-based
[6] = Cmax in po dosed Sprague-Dawley rat; format: ADME, organism-based; design: route oral; settings: in vivo; in short: as §1
[7] = Oral bioavailability in Sprague-Dawley rat; format: ADME, organism-based; settings: in vivo
[8] = Half life in iv dosed Sprague-Dawley rat; format: ADME, organism-based; settings: in vivo
In short: (§2)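 Sprague-Dawley rats received 5 mg/kg intravenously. Half-life is reported in hours. AUC is total drug exposure after iv dosing, from t = 0 to t = ∞, in µg·h/mL.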

[9] = AUC in iv dosed Sprague-Dawley rat; format: ADME, organism-based; settings: plasma; in short: as §2
[10] = molecular target: T1, Calcium/calmodulin-dependent protein kinase type IV (Homo sapiens, UniProt Q16566); test: Inhibition of CaMK4
T1 sequence (Q16566 whole entry): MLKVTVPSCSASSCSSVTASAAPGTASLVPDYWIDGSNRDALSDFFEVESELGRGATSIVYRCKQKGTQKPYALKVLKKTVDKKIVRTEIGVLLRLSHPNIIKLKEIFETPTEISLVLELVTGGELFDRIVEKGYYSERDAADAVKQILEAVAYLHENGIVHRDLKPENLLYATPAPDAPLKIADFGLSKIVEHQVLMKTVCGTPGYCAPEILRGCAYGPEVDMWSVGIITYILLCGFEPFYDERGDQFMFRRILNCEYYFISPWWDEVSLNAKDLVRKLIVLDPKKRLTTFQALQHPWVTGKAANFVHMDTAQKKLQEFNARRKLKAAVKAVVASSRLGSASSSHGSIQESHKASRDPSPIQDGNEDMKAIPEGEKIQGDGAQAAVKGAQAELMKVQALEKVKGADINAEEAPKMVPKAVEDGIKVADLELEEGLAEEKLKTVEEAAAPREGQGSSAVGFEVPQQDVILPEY
In short: (§3)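 Recombinant kinases were commercial, or baculovirus-expressed and purified by His-tag or GST affinity. Each was incubated 1 h with biotinylated substrate peptide (2 µM), γ-[33P]-ATP (5 µM) and inhibitor (3-10000 nM, 2% DMSO) in 25 mM Hepes pH 7.5, 10 mM MgCl2, Na3VO4. Reactions were stopped with EDTA/NaCl and read by streptavidin FlashPlate capture. IC50 came from titrations, converted to Ki by Cheng-Prusoff.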

Activated CDC42 kinase 1 = Activated CDC42 kinase 1 (Homo sapiens, UniProt Q07912); test: Inhibition of CDC42; in short: as §3
[11] = molecular target: Mitogen-activated protein kinase 10 (Homo sapiens, UniProt P53779); test: Inhibition of JNK3-mediated ATF2 phosphorylation
[12] = molecular target: T2, Serine/threonine-protein kinase Sgk1 (Homo sapiens, UniProt O00141); test: Inhibition of SGK
T2 sequence (O00141 whole entry): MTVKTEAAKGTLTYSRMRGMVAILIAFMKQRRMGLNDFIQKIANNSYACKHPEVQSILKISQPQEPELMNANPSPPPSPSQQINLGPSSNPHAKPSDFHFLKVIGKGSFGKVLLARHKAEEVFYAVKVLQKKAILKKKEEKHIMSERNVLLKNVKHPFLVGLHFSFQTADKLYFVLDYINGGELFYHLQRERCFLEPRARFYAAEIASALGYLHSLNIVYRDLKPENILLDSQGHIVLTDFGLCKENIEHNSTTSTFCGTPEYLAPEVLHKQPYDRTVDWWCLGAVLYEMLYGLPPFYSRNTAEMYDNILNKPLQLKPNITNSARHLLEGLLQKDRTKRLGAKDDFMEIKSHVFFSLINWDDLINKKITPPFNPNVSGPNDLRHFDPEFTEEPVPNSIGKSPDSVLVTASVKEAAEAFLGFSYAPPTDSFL

[13] = Half life in po dosed Sprague-Dawley rat; format: ADME, organism-based; settings: in vivo; in short: as §1
[14] = molecular target: BDNF/NT-3 growth factors receptor (Homo sapiens, UniProt Q16620); test: Inhibition of TrkB
In short: (§4)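 Tyrosine kinases (recombinant, His/GST-purified or commercial) measured by HTRF: 0.5 µM biotinylated peptide, ATP 10 µM to 1 mM, inhibitor in 2% DMSO, 1 h in 50 mM Hepes pH 7.4 with MgCl2, MnCl2, Na3VO4, DTT, BSA. IC50 from six-point titrations; Ki via Cheng-Prusoff.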

[15] = molecular target: 3-phosphoinositide-dependent protein kinase 1 (Homo sapiens) (UniProt O15530); test: Inhibition of PDK1
[16] = molecular target: Mast/stem cell growth factor receptor Kit (Homo sapiens, UniProt P10721); test: Inhibition of cKit; in short: as §4
[17] = molecular target: Proto-oncogene tyrosine-protein kinase Src (Homo sapiens, UniProt P12931); test: Inhibition of Src; in short: as §4
[18] = molecular target: High affinity nerve growth factor receptor (Homo sapiens, UniProt P04629)
[19] = molecular target: Inhibitor of nuclear factor kappa-B kinase subunit beta (Homo sapiens, UniProt O14920); test: Inhibition of IKK-beta; in short: as §3
[20] = molecular target: Tyrosine-protein kinase JAK3 (Homo sapiens, UniProt P52333); test: Inhibition of JAK3
In short: (§5)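 Recombinant tyrosine kinases were incubated 1 h with biotinylated peptide (0.5 µM), ATP (10 µM to 1 mM) and inhibitor in 2% DMSO. Buffer was 50 mM Hepes pH 7.4 with MgCl2, MnCl2 and vanadate. Detection was HTRF: Eu anti-pY antibody plus streptavidin-APC, read 60 min later. IC50 came from titration curves, converted to Ki by Cheng-Prusoff.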

[21] = molecular target: Fibroblast growth factor receptor (Homo sapiens, UniProt P22607+P11362+P22455+P21802); test: Inhibition of FGFR; format: protein assay; in short: as §5
[22] = molecular target: Tyrosine-protein kinase Blk (Homo sapiens, UniProt P51451)
[23] = molecular target: Fibroblast growth factor receptor 3 (Homo sapiens, UniProt P22607); test: Inhibition of FGFR3; in short: as §5
[24] = molecular target: Non-receptor tyrosine-protein kinase TYK2 (Homo sapiens, UniProt P29597); test: Inhibition of Tyk2; in short: as §4
[25] = molecular target: Death-associated protein kinase 3 (Homo sapiens, UniProt O43293); test: Inhibition of ZipK
[26] = molecular target: Receptor tyrosine-protein kinase erbB-2 (Homo sapiens, UniProt P04626); test: Inhibition of ErbB2; in short: as §5
[27] = molecular target: Tyrosine-protein kinase ABL1 (Homo sapiens, UniProt P00519); test: Inhibition of Abl; in short: as §5
[28] = molecular target: Receptor-type tyrosine-protein kinase FLT3 (Homo sapiens, UniProt P36888); test: Inhibition of Flt3; in short: as §5
[29] = molecular target: Macrophage colony-stimulating factor 1 receptor (Homo sapiens, UniProt P07333); test: Inhibition of CSF1R; in short: as §5
[30] = molecular target: Vascular endothelial growth factor receptor 1 (Homo sapiens, UniProt P17948); test: Inhibition of Flt1; in short: as §5
[31] = molecular target: Tyrosine-protein kinase Fyn (Homo sapiens, UniProt P06241); test: Inhibition of Fyn; in short: as §5
[32] = molecular target: Serine/threonine-protein kinase pim-2 (Homo sapiens, UniProt Q9P1W9); test: Inhibition of Pim2
[33] = molecular target: Tyrosine-protein kinase JAK2 (Homo sapiens, UniProt O60674); test: Inhibition of JAK2; in short: as §5
[34] = molecular target: Hepatocyte growth factor receptor (Homo sapiens, UniProt P08581)
[35] = molecular target: Serine/threonine-protein kinase PAK 4 (Homo sapiens, UniProt O96013); test: Inhibition of PAK4; in short: as §3
[36] = molecular target: Tyrosine-protein kinase Lck (Homo sapiens, UniProt P06239)
Insulin receptor = Insulin receptor (Homo sapiens, UniProt P06213)
[37] = molecular target: Tyrosine-protein kinase Lyn (Homo sapiens, UniProt P07948); test: Inhibition of Lyn; in short: as §5
[38] = molecular target: Mitogen-activated protein kinase 13 (Homo sapiens, UniProt O15264)

Activated CDC42 kinase 1, sequence (Q07912 whole entry): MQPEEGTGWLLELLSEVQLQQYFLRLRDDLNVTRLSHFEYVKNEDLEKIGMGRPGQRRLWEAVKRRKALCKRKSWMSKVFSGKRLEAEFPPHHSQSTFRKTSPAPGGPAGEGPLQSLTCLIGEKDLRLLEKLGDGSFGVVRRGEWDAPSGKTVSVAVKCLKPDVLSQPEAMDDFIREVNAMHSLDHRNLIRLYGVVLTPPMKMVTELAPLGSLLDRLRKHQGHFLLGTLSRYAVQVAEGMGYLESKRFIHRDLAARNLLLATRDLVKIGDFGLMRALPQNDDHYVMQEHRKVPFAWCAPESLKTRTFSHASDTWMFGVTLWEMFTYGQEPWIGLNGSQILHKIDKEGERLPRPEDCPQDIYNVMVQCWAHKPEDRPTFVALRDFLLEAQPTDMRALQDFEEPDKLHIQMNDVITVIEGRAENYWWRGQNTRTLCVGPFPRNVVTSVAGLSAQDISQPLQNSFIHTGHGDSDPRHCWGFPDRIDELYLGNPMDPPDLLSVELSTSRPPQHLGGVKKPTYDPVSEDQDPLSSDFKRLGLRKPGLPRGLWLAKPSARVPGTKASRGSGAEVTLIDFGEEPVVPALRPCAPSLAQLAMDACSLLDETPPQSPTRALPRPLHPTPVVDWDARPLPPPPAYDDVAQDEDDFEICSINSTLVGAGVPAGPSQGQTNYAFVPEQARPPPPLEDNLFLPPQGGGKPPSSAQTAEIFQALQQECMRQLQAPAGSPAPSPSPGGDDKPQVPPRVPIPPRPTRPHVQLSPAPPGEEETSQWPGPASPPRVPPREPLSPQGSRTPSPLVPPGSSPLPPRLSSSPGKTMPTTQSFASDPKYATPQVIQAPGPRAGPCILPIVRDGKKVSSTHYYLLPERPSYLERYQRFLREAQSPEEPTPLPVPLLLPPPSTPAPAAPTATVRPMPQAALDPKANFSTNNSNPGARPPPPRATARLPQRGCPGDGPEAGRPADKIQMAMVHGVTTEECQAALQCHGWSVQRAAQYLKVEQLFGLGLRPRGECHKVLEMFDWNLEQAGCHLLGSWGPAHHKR
Mast/stem cell growth factor receptor Kit, sequence (P10721 whole entry): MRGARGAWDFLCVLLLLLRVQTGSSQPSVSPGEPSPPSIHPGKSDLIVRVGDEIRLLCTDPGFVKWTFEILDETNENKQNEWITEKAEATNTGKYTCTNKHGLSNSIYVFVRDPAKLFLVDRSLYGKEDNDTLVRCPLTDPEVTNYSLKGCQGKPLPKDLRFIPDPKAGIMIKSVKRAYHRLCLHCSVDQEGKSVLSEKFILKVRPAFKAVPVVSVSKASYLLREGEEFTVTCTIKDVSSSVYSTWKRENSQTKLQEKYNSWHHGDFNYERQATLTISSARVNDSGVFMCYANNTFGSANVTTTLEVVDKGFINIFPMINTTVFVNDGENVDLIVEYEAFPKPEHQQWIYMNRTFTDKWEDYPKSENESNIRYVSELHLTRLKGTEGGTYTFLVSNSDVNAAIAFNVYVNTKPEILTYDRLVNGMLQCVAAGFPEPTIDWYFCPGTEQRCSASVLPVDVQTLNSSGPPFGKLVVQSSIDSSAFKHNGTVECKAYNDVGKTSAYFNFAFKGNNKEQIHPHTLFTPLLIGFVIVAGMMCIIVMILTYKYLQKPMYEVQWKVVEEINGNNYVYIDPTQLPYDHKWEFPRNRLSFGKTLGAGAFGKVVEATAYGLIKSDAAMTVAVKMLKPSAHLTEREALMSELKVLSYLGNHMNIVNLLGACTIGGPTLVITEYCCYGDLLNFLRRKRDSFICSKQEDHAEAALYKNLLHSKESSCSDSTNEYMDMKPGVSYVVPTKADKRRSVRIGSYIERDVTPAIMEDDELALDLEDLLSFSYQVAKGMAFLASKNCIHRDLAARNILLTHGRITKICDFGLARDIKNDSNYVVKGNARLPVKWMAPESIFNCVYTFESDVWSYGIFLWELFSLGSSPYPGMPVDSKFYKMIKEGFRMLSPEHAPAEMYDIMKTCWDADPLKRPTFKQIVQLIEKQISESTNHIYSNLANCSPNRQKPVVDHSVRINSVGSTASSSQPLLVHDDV
Vascular endothelial growth factor receptor 1, sequence (P17948 whole entry): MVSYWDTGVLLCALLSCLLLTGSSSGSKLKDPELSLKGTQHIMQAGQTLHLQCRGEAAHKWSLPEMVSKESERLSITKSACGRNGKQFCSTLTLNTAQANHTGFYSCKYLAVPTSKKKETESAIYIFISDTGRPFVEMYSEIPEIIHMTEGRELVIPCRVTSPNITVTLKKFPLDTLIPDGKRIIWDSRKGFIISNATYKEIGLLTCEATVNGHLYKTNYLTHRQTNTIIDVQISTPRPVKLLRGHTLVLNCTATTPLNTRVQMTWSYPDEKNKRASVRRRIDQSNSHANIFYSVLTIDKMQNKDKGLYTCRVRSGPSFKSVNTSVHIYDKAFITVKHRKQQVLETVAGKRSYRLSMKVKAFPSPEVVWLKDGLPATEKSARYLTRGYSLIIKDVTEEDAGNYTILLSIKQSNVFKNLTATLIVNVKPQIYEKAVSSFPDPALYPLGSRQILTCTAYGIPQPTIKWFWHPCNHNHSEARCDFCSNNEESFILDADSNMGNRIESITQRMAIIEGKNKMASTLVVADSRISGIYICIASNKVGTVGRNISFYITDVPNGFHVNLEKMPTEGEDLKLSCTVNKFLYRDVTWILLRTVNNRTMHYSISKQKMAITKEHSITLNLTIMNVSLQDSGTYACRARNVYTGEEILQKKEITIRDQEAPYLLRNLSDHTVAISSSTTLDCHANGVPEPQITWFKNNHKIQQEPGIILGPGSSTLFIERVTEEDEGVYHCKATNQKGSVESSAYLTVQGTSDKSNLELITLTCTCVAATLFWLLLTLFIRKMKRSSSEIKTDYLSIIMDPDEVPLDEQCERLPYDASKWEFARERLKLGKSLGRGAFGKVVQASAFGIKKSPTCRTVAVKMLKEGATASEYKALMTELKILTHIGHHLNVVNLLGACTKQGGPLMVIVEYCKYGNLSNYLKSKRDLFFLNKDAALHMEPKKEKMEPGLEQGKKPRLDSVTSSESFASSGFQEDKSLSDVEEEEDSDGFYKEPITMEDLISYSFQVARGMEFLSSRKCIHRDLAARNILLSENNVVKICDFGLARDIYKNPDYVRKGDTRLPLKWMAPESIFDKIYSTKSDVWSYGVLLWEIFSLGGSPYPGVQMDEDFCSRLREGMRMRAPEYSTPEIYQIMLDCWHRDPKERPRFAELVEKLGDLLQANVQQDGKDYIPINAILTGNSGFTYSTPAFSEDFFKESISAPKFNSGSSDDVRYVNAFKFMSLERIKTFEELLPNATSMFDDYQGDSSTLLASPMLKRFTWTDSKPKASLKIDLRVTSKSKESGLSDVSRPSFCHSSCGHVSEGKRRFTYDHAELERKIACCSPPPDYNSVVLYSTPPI
Tyrosine-protein kinase JAK2, sequence (O60674 whole entry): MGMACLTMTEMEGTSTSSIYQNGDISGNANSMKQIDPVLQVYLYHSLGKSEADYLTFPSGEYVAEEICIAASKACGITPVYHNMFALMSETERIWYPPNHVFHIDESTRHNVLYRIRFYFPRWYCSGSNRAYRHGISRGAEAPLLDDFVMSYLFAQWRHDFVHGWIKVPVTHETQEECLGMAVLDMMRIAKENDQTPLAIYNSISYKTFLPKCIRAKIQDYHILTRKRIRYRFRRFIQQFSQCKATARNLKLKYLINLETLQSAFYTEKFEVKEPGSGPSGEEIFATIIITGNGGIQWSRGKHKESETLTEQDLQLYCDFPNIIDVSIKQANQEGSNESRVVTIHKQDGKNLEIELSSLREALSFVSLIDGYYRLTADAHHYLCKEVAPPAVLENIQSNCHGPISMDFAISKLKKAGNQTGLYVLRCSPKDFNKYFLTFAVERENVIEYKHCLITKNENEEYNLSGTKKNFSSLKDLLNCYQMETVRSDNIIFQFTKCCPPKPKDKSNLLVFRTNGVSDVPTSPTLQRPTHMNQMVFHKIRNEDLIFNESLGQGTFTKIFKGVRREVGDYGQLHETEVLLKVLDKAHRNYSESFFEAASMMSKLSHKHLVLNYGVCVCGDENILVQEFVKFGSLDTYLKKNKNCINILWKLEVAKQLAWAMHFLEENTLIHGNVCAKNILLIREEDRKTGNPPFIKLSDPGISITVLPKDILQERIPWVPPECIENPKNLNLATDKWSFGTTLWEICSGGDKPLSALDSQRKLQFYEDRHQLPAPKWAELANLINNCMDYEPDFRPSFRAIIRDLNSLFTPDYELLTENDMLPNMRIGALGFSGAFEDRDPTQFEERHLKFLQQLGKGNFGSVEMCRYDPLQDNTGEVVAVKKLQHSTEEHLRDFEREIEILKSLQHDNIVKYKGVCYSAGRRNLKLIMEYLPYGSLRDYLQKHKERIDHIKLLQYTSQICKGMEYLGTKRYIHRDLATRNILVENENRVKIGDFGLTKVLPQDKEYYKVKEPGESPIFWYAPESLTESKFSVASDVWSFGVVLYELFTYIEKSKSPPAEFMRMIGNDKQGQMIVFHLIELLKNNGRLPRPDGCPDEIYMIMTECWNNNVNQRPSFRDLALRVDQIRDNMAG
Death-associated protein kinase 3, sequence (O43293 whole entry): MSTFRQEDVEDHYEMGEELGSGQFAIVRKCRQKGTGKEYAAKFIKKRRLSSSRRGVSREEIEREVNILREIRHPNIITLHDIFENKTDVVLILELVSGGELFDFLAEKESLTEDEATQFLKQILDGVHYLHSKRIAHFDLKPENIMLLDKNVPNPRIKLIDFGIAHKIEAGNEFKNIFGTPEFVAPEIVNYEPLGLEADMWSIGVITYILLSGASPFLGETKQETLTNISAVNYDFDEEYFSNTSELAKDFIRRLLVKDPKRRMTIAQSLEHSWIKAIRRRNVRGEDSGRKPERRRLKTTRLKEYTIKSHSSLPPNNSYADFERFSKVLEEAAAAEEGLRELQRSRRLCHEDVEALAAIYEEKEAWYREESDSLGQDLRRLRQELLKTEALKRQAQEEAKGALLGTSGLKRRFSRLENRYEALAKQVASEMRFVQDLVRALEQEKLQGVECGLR

Row | Structure (SMILES) | Vd [1] | AUC [2] | Tmax [3] | Vd [4] | clearance [5] | Cmax [6] | bioavailability [7] | half-life [8] | AUC [9] | Ki [10] | Ki (Activated CDC42 kinase 1) | Ki [11] | Ki [12] | half-life [13] | Ki [16] | Ki [20] | Ki [22] | Ki [26] | Ki [27] | Ki [25] | other results
1 | CC(=O)Nc1cc(N)c(C#N)c(-c2ccccc2)n1 | – | – | – | – | – | – | – | – | – | > 8.6 µM | > 9.5 µM | – | > 9.4 µM | – | > 1.2 µM | > 1.7 µM | > 1.5 µM | > 1.4 µM | > 0.71 µM | > 1.4 µM | Ki [14]: > 4.5 µM; Ki [15]: > 3.8 µM; Ki [17]: > 1.9 µM; Ki [18]: > 2.5 µM; Ki [19]: > 3.2 µM; Ki [21]: > 4.7 µM; Ki [23]: > 1.9 µM; Ki [24]: > 1.9 µM; Ki [28]: > 2.5 µM; Ki [29]: > 2.5 µM; Ki [30]: > 0.44 µM; Ki [31]: > 0.81 µM; Ki [32]: > 1.4 µM; Ki [33]: > 1.5 µM; Ki [34]: > 2.9 µM; Ki [35]: > 5.5 µM; Ki [36]: > 2.7 µM; Ki (Insulin receptor): > 5.2 µM; Ki [37]: > 1.7 µM
2 | CCOc1nc(NC(=O)Cc2cc(OC)c(S(C)(=O)=O)cc2OC)cc(N)c1C#N | 1.5 L/kg | 1100 ng·h/mL | 0.5 h | 4.7 L/kg | 25 mL/min/kg | 1360 nM | 31% | 2 h | 3500 ng·h/mL | > 8.6 µM | > 9.5 µM | 0.072 µM | > 9.4 µM | 1.5 h | – | – | – | – | – | – | –
3 | CCOc1nc(NC(C)=O)cc(N)c1C#N | – | – | – | – | – | – | – | – | – | > 8.6 µM | > 9.5 µM | – | > 9.4 µM | – | > 1.2 µM | > 1.7 µM | > 1.5 µM | > 1.4 µM | > 0.71 µM | > 1.4 µM | Ki [30]: > 0.44 µM; Ki [31]: > 0.81 µM; Ki [32]: > 1.4 µM; Ki [33]: > 1.5 µM; Ki [37]: > 1.7 µM

More lines, main results first:

Row | Vd [1] | AUC [2] | Tmax [3] | Vd [4] | clearance [5] | Cmax [6] | bioavailability [7] | half-life [8] | AUC [9] | Ki [10] | Ki (Activated CDC42 kinase 1) | Ki [11] | Ki [12] | half-life [13] | Ki [16] | Ki [20] | Ki [22] | Ki [26] | Ki [27] | Structure (SMILES) | Ki [25] | other results
4 | 1.6 L/kg | 1500 ng·h/mL | 0.67 h | 2 L/kg | 28.3 mL/min/kg | 1420 nM | 49% | 0.8 h | 3000 ng·h/mL | > 8.6 µM | > 9.5 µM | 0.061 µM | > 9.4 µM | 2.1 h | – | – | – | – | – | CCOc1nc(NC(=O)Cc2cc(OC)c(S(C)(=O)=O)cc2OC)cc(N)c1Cl | – | –
5 | 1.2 L/kg | 110 ng·h/mL | 0.033 h | 2.6 L/kg | 20 mL/min/kg | 310 nM | 2.7% | 1.4 h | 4100 ng·h/mL | > 8.6 µM | > 9.5 µM | – | > 9.4 µM | 1.1 h | – | – | – | – | – | CCOc1nc(NC(=O)Cc2cc(OC)ccc2OC)cc(N)c1C#N | – | Ki [38]: > 6.9 µM
